{"source": "ChEMBL document CHEMBL4000211", "about": "“Discovery of novel polycyclic spiro-fused carbocyclicoxindole-based anticancer agents” (Eur J Med Chem, 2017)", "key": {"[1]": {"tested_on": "HCT-116", "experiment": "Induction of apoptosis in human HCT116 cells assessed as viable cells at 10 uM after 24 hrs by annexin V-FITC/propidium iodide staining-based flow cytometric method (reference value: 93.48%)", "format": "functional", "settings": "HCT-116, 24 h, read-out: Activity", "summary_of_the_method": "(§1)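 HCT116 cells seeded at 1×10⁶ cells/mL in 6-well plates for 24 h, then exposed to 0, 7.5, 10 or 12.5 μM for a further 24 h or 48 h. Cells washed twice in PBS, then stained with Annexin V-FITC plus PI (100 μg/mL stock) in binding buffer (10 mM HEPES, pH 7.4, 2.5 mM CaCl₂) for 30 min at room temperature in the dark. Early and late apoptotic fractions gated by flow cytometry.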"}, "[2]": {"tested_on": "HCT-116", "experiment": "Cell cycle arrest in human HCT116 cells assessed as accumulation at G2 phase at 10 uM after 24 hrs by propidium iodide staining-based flow cytometric method (reference value: 26.10%)", "format": "functional"}, "[3]": {"tested_on": "HCT-116", "experiment": "Induction of apoptosis in human HCT116 cells assessed as necrotic cells at 12.5 uM after 24 hrs by annexin V-FITC/propidium iodide staining-based flow cytometric method (reference value: 1.85%)", "format": "functional", "summary_of_the_method": "as §1"}, "[4]": {"tested_on": "HCT-116", "experiment": "Cell cycle arrest in human HCT116 cells assessed as accumulation at G2 phase at 7.5 uM after 48 hrs by propidium iodide staining-based flow cytometric method (reference value: 31.27%)", "format": "functional"}, "[5]": {"tested_on": "HCT-116", "experiment": "Induction of apoptosis in human HCT116 cells assessed as viable cells at 7.5 uM after 24 hrs by annexin V-FITC/propidium iodide staining-based flow cytometric method (reference value: 93.48%)", "format": "functional", "settings": "HCT-116, 24 h, read-out: Activity", "summary_of_the_method": "as §1"}, "[6]": {"tested_on": "HCT-116", "experiment": "Induction of apoptosis in human HCT116 cells assessed as necrotic cells at 10 uM after 48 hrs by annexin V-FITC/propidium iodide staining-based flow cytometric method (reference value: 2.29%)", "format": "functional"}, "[7]": {"tested_on": "HCT-116", "experiment": "Induction of apoptosis in human HCT116 cells assessed as necrotic cells at 7.5 uM after 48 hrs by annexin V-FITC/propidium iodide staining-based flow cytometric method (reference value: 2.29%)", "format": "functional", "summary_of_the_method": "as §1"}, "[8]": {"tested_on": "HCT-116", "experiment": "Induction of apoptosis in human HCT116 cells assessed as viable cells at 12.5 uM after 48 hrs by annexin V-FITC/propidium iodide staining-based flow cytometric method (reference value: 95.05%)", "format": "functional", "settings": "HCT-116, 48 h, read-out: Activity", "summary_of_the_method": "as §1"}, "[9]": {"tested_on": "HCT-116", "experiment": "Induction of apoptosis in human HCT116 cells assessed as late apoptotic cells at 7.5 uM after 24 hrs by annexin V-FITC/propidium iodide staining-based flow cytometric method (reference value: 2.77%)", "format": "functional"}, "[10]": {"tested_on": "A2780/Taxol", "experiment": "Antiproliferative activity against human A2780T cells after 48 hrs by MTT assay", "format": "functional, cell-based", "summary_of_the_method": "(§2)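 Cells seeded at 3×10³/well and grown 24 h, then exposed 48 h to six final concentrations, twofold steps down from 30. MTT (5 mg/mL) was added for 2–4 h at 37 °C. Supernatant was removed, formazan dissolved in DMSO, and OD read at 570 nm. Results are given as IC50, or as percent inhibition where IC50 exceeds the top concentration. At least three runs.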"}, "[11]": {"tested_on": "A2780S", "experiment": "Antiproliferative activity against human A2780S cells at 3.75 uM after 48 hrs by MTT assay relative to control", "format": "functional", "summary_of_the_method": "as §2"}, "[12]": {"tested_on": "A2780S", "experiment": "Antiproliferative activity against human A2780S cells at 15 uM after 48 hrs by MTT assay relative to control", "format": "functional", "summary_of_the_method": "as §2"}, "[13]": {"tested_on": "HCT-116", "experiment": "Induction of apoptosis in human HCT116 cells assessed as nuclear condensation at 7.5 to 12.5 uM after 24 hrs by Hoechst 33342 staining-based fluorescence microscopic method", "format": "functional, cell-based", "summary_of_the_method": "(§3)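 HCT116 cells (1×10⁵/well) cultured 24 h, then exposed to 0, 7.5, 10 or 12.5 μM (final) for 24 h. Rinsed in PBS, fixed in 75% ethanol and checked by inverted microscopy. Then stained with Hoechst 33342 (2 μg/mL in PBS) and scored for apoptotic nuclear morphology under fluorescence microscopy.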"}, "[14]": {"target": "E3 ubiquitin-protein ligase Mdm2 (Homo sapiens) (UniProt Q00987)", "sequence (Q00987 whole entry, looked up)": "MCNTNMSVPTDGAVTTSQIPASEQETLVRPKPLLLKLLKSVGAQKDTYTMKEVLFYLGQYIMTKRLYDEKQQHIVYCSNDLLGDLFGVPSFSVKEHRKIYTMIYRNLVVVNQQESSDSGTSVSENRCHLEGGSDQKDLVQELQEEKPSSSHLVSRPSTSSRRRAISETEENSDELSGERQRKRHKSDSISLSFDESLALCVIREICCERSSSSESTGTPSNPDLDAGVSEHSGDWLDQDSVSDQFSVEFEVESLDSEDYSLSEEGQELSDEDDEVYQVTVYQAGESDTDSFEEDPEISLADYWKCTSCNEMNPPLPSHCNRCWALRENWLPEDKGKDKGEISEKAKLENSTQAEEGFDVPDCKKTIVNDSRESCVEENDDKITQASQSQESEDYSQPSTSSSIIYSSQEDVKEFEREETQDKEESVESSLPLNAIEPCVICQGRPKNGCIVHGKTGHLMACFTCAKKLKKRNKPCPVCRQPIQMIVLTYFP", "experiment": "Inhibition of MDM2-mediated p53 degradation in human HCT116 cells assessed as increase in MDM2 levels at 7.5 to 12.5 uM after 24 hrs by Western blot method", "format": "cell-based", "summary_of_the_method": "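Treated HCT116 cells lysed on ice in RIPA buffer with 1% protease inhibitor cocktail. Lysates cleared at 13000 g for 20 min at 4 °C and protein measured by BCA. Equal protein amounts run on SDS-PAGE, transferred to PVDF and probed with primary then HRP secondary antibodies. Bands detected by enhanced chemiluminescence; 24 h treatment.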"}, "[15]": {"tested_on": "HCT-116", "experiment": "Cell cycle arrest in human HCT116 cells assessed as accumulation at G1 phase at 10 uM after 24 hrs by propidium iodide staining-based flow cytometric method (reference value: 43.79%)", "format": "functional"}, "[16]": {"tested_on": "HCT-116", "experiment": "Cell cycle arrest in human HCT116 cells assessed as accumulation at sub G1 phase at 10 uM after 24 hrs by propidium iodide staining-based flow cytometric method (reference value: 1.73%)", "format": "functional"}, "[17]": {"tested_on": "A2780S", "experiment": "Antiproliferative activity against human A2780S cells after 48 hrs by MTT assay", "format": "functional, cell-based", "summary_of_the_method": "as §2"}, "[18]": {"tested_on": "HCT-116", "experiment": "Induction of apoptosis in human HCT116 cells assessed as late apoptotic cells at 12.5 uM after 48 hrs by annexin V-FITC/propidium iodide staining-based flow cytometric method (reference value: 1.06%)", "format": "functional"}, "[19]": {"tested_on": "HCT-116", "experiment": "Induction of apoptosis in human HCT116 cells assessed as reduction in cell volume at 7.5 to 12.5 uM after 24 hrs by Hoechst 33342 staining-based fluorescence microscopic method", "format": "functional", "summary_of_the_method": "as §3"}, "[20]": {"tested_on": "HCT-116", "experiment": "Induction of apoptosis in human HCT116 cells assessed as early apoptotic cells at 7.5 uM after 24 hrs by annexin V-FITC/propidium iodide staining-based flow cytometric method (reference value: 1.9%)", "format": "functional"}, "[21]": {"tested_on": "HCT-116", "experiment": "Cell cycle arrest in human HCT116 cells assessed as accumulation at sub G1 phase at 12.5 uM after 24 hrs by propidium iodide staining-based flow cytometric method (reference value: 1.73%)", "format": "functional"}, "[22]": {"tested_on": "HCT-116", "experiment": "Induction of apoptosis in human HCT116 cells assessed as cell shrinkage at 7.5 to 12.5 uM after 24 hrs by inverted microscopic method", "format": "functional, cell-based", "summary_of_the_method": "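HCT116 at 1×10⁵/well grown 24 h, then treated 24 h (0, 7.5, 10, 12.5). Cells rinsed in PBS and fixed in 75% ethanol. Morphology was examined by inverted microscopy, then cells were stained with Hoechst 33342 for fluorescence microscopy of nuclei.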"}, "[23]": {"tested_on": "HCT-116", "experiment": "Cell cycle arrest in human HCT116 cells assessed as accumulation at sub G1 phase at 10 uM after 48 hrs by propidium iodide staining-based flow cytometric method (reference value: 0.86%)", "format": "functional"}, "[24]": {"tested_on": "HCT-116", "experiment": "Induction of apoptosis in human HCT116 cells assessed as nuclear fragmentation at 7.5 to 12.5 uM after 24 hrs by Hoechst 33342 staining-based fluorescence microscopic method", "format": "functional, cell-based", "summary_of_the_method": "as §3"}, "[25]": {"tested_on": "A2780S", "experiment": "Antiproliferative activity against human A2780S cells at 30 uM after 48 hrs by MTT assay relative to control", "format": "functional", "summary_of_the_method": "as §2"}, "[26]": {"tested_on": "A2780S", "experiment": "Antiproliferative activity against human A2780S cells at 7.5 uM after 48 hrs by MTT assay relative to control", "format": "functional", "summary_of_the_method": "as §2"}, "[27]": {"tested_on": "HCT-116", "experiment": "Cell cycle arrest in human HCT116 cells assessed as accumulation at S phase at 10 uM after 24 hrs by propidium iodide staining-based flow cytometric method (reference value: 36.43%)", "format": "functional"}}, "note": "The source made the active and inactive calls. The calls are words filed in the database; no cut-off is given here.", "data": [{"compound": "C[C@@H]1Oc2ccc3ccccc3c2[C@@H]2[C@@H]1C=C(C=O)[C@@H](C)[C@]21C(=O)Nc2ccccc21", "values": [{"measurement": "viability at 10 µM", "setting": "[1]", "value": 76.1, "unit": "%"}, {"measurement": "Activity", "setting": "[2]", "value": 21.05, "unit": "%"}, {"measurement": "Activity", "setting": "[3]", "value": 2.21, "unit": "%"}, {"measurement": "Activity", "setting": "[4]", "value": 26.41, "unit": "%"}, {"measurement": "viability at 7.5 µM", "setting": "[5]", "value": 89.9, "unit": "%"}, {"measurement": "Activity", "setting": "[6]", "value": 2.82, "unit": "%"}, {"measurement": "Activity", "setting": "[7]", "value": 2.02, "unit": "%"}, {"measurement": "viability at 12.5 µM", "setting": "[8]", "value": 28.6, "unit": "%"}, {"measurement": "Activity", "setting": "[9]", "value": 4.71, "unit": "%"}, {"measurement": "IC50", "setting": "[10]", "value": 23.4, "unit": "µM"}, {"measurement": "inhibition at 3.75 µM", "setting": "[11]", "value": "17.7 to 24.1", "unit": "%"}, {"measurement": "inhibition at 15 µM", "setting": "[12]", "value": "61.7 to 72.4", "unit": "%"}, {"measurement": "Activity", "setting": "[13]", "value": "Active"}, {"measurement": "inhibition", "setting": "[14]", "value": "Active"}, {"measurement": "Activity", "setting": "[15]", "value": 75.18, "unit": "%"}, {"measurement": "Activity", "setting": "[16]", "value": 15.92, "unit": "%"}, {"measurement": "IC50", "setting": "[17]", "value": 7.91, "unit": "µM"}, {"measurement": "Activity", "setting": "[18]", "value": 18.89, "unit": "%"}, {"measurement": "Activity", "setting": "[19]", "value": "Active"}, {"measurement": "Activity", "setting": "[20]", "value": 3.78, "unit": "%"}, {"measurement": "Activity", "setting": "[21]", "value": 37.03, "unit": "%"}, {"measurement": "Activity", "setting": "[22]", "value": "Active"}, {"measurement": "Activity", "setting": "[23]", "value": 32.93, "unit": "%"}, {"measurement": "Activity", "setting": "[24]", "value": "Active"}, {"measurement": "inhibition at 30 µM", "setting": "[25]", "value": "83.8 to 85.1", "unit": "%"}, {"measurement": "inhibition at 7.5 µM", "setting": "[26]", "value": "50 to 58.1", "unit": "%"}, {"measurement": "Activity", "setting": "[27]", "value": 7.13, "unit": "%"}]}]}
